Sampled rows, rich in hits. Any-hit rate of the full collection: about 3%.
5HT1E ag = 5-HT1E (human) receptor agonism; P28566; 65,000 tested, 0.69% active; AID 574; activation, % at 6 µM; CHO 5-HT1E Ga15 NFAT-bla reporter, FRET; 0% DMSO wells, 100% control agonist wells;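 active = activation above a set limit, the screen-wide mean activation plus 3 SD, cut at about 8.5% in these data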;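 also: 100% = positive control agonist at 1 µM giving full maximal response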
5-HT1A blocker = antagonists of human 5-HT1a serotonin receptor; P08908; CHO 5-HT1a Ga15 NFAT-bla reporter, antagonist mode; inhibition, % at 10 µM; 62,000 tested, 0.68% active; AID 612;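 active = inhibition above the mean of all tested compounds plus 3 SD, cut at about 43% in these data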;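 also: receptor stimulated by 5-CT agonist at 100 nM near EC80; beta-lactamase reporter measured by ratiometric fluorescence of a cleavable substrate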
S1P3 agonist = agonists of human S1P3 receptor. S1P3 NFAT-BLA reporter cells, agonism, FRET ratio; relative to 1 µM S1P, basal subtracted. activation, % at 4.5 µM. AID 373. 60,000 tested, 0.1% active;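 active = activation above the screen-wide mean plus 3 SD, cut at about 4.5% in these data, passing the limit was not always enough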
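Benchmarks: high control 1 µM S1P / System: stable CHO line with human S1P3, Gα16, NFAT-BLA reporter / Dosing: single compound concentration, 4.5 µM final / Timing: 4 h compound at 37 °C, 2 h substrate at RT / Measured by: FRET β-lactamase substrate fluorescence, excitation 405 nm, 460/535 nm emission ratio, background-subtracted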
HTR1E antagonist = blocks the human 5-HT1E serotonin receptor | P28566 | CHO 5-HT1E Ga15 NFAT-bla reporter, FRET, antagonist | inhibition, % at 6 µM | 65,000 tested, 0.99% active | AID 571;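 active = inhibition above a set limit, the mean inhibition across every tested compound plus 3 SD, cut at about 29% in these data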;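 also: signal is the 460 over 535 nm emission ratio of beta-lactamase substrate; 0% = agonist plus DMSO wells and 100% = wells without agonist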
HTR1A agonist = 5-HT1a (human) receptor agonism; CHO 5-HT1a Ga15 NFAT-bla reporter, FRET ratio; 0% basal, 100% maximal reference agonist; activation, % at 10 µM; AID 567; 65,000 tested, 0.56% active;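 active = activation above the screen-wide mean activation plus 3 SD, cut at about 19% in these data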;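 also: 0% = DMSO wells and 100% = 5-CT at EC100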
S1P1 ag pot = activates or potentiates agonism at human S1P1 receptor; activation, % at 9.5 µM; P21453; AID 449; 56,000 tested, 0.57% active; S1P1 CRE-bla cells, forskolin, beta-lactamase FRET, potentiator mode; S1P1 agonist co-added at EC20, 2 nM; 100% = saturating reference agonist, 0% = basal;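 active = activation above a cutoff set at the mean activation of all tested compounds plus 3 SD, cut at about 54% in these data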;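 also: forskolin at 4 µM as EC80 and the EC20 agonist is SEW2871; 100% = SEW2871 at its EC100 plus forskolin at EC80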
Target sequence (P21453 whole entry, looked up): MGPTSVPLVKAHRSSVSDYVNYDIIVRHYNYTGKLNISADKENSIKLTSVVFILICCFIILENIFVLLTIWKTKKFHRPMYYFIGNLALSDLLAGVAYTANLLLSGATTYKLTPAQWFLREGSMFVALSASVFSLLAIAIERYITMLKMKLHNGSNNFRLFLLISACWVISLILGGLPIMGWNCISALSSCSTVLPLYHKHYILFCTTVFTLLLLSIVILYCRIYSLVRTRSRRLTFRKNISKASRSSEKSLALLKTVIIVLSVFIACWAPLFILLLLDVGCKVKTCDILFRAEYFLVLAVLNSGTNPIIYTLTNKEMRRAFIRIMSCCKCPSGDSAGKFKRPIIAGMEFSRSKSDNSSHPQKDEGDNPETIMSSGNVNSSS
Numbers without * were called inactive; x = not tested or not shown.

SMILES | 5HT1E ag | 5-HT1A blocker | S1P3 agonist | HTR1E antagonist | HTR1A agonist | S1P1 ag pot
CSc1nc(-c2ccco2)cc(-c2ccccc2)c1C#N | -1 | -11 | 0 | 1 | -4 | -20
CCc1c(C)sc(NC(=O)c2cc(C3CC3)on2)c1C#N | 1 | 0 | 0 | -12 | 0 | 24
CCOc1ccc(-c2nnc(-c3cccnc3)o2)cc1OCC | 0 | 6 | -1 | 18 | -3 | 89*
COC(=O)c1ccc(CSc2ccc3nnc(-c4cccc(F)c4)n3n2)o1 | 1 | -6 | -1 | 20 | 2 | -34
Cc1ccnc(NC(=O)CCCOc2cc(=O)n(C)c3ccccc23)c1 | -1 | 66* | -1 | 20 | 0 | -25
O=C(c1ccccc1OCc1ccccc1Br)N1CCN(c2ncccn2)CC1 | 0 | 27 | 0 | 7 | 1 | 5
COc1ccc(-c2nc(N)ncc2Oc2ccccc2Br)c(O)c1 | -1 | 44* | -1 | 28 | 0 | 1
CCOC(=O)CCc1c(C)c2ccc(O)cc2oc1=O | 0 | -12 | 0 | -7 | 1 | x
Cc1nc(N2CCN(C)CC2)[nH]c(=O)c1Cc1cccc2ccccc12 | 1 | 1 | 0 | 10 | -6 | -4
CCc1nnc2c3cnn(-c4ccc(C)c(C)c4)c3ncn12 | -1 | -5 | x | 1 | 0 | x
CC(=O)Oc1ccc2cc(-c3nc4ccccc4n3C)c(=O)oc2c1 | 21* | -54 | 5.7* | 33* | 89* | -17
Cc1ccc2[nH]c(-c3ccccc3)cc(=O)c2c1 | 0 | 35 | -2 | 70* | -4 | 4
CC(NC(=O)Nc1nnc(C(F)(F)F)s1)(C(F)(F)F)C(F)(F)F | 0 | x | -8 | 54* | 3 | 80*
O=C(CSc1nnnn1-c1ccccc1)Nc1nsc(-c2ccc(Cl)cc2)n1 | 1 | 50* | 0 | -11 | 0 | -19
Cn1c(=O)[nH]c(=O)c2[nH]c(N(Cc3ccccc3)Cc3ccccc3)nc21 | 0 | -6 | 1 | 29* | 2 | -56
Cc1ccc(C)c(N2CCN(Cc3nnnn3C3CCCCC3)CC2)c1 | 42* | 26 | -1 | -9 | 2 | -10
CS(=O)(=O)c1ncc(Cl)c(C(=O)Nc2ccc(N3CCOCC3)cc2)n1 | 1 | 81* | 1 | 82* | -2 | -10
O=C(CSc1nccn1-c1ccc(F)cc1)Nc1ccc2c(c1)OCO2 | 14* | 12 | -1 | 1 | -1 | 9
COc1cc(-c2nn3c(Cc4ccccc4)nnc3s2)cc(OC)c1OC | 0 | 14 | 0 | 31* | 0 | x
CC(NS(=O)(=O)c1ccccc1)C(=O)Nc1nccs1 (stereo not given) | 0 | -1 | 0 | 6 | 268* | -1
CC(=O)c1ccc(N2CCN(c3ccc(C(F)(F)F)cn3)CC2)cc1 | 0 | -16 | -2 | 8 | -2 | 88*
Cc1ccc(CNC(=O)c2cc3c(=O)n4ccccc4nc3n(CC3CCCO3)c2=N)cc1 (stereo not given) | 4 | x | 11 | -13 | 32* | -142
COc1ccc(CCn2c(=S)[nH]c3cc(C(=O)NCc4ccco4)ccc3c2=O)cc1OC | 3 | 3 | -1 | 0 | 1 | 37
Cc1ccc(S(=O)(=O)N(C)Cc2ccc(-c3nnco3)cc2)cc1 | 0 | 16 | 0 | 1 | -1 | 22
CCc1ccc(CCC(=O)Nc2sc3c(c2C#N)CCCC3)o1 | 0 | 61* | 20 | 53* | -3 | x
SMILES | 5HT1E ag | 5-HT1A blocker | S1P3 agonist | HTR1E antagonist | HTR1A agonist | S1P1 ag pot
CN1CCN(c2nc(N3CCN(c4ccccc4)CC3)ncc2F)CC1 | 35* | 11 | -1 | 9 | -1 | -31
CC(C)(C)N1C(=O)Cc2c1nc(N)c1c(N)nc(N3CCCCC3CO)c(C#N)c21 (stereo not given) | 0 | 53* | 0 | 34* | -1 | -40
Clc1ccc(OCc2nc(-c3ccncc3)no2)c(Br)c1 | 0 | -9 | 0 | 4 | 0 | 72*
Cc1cc(NC(=O)CSc2ccc(-c3nc4cc(C)c(C)cc4[nH]3)cn2)no1 | 1 | 22 | x | 31* | 1 | x
CCSc1nc(-c2cccs2)nc2c1c(=O)n(C)c(=O)n2C | 0 | -5 | 0 | -7 | -1 | -11
C=CCn1c2ccccc2c2nnc(SCc3ccc4nonc4c3)nc21 | 0 | -9 | -1 | 13 | 1 | -20
c1cncc(-c2nc(N3CCCCCC3)c3ccccc3n2)c1 | 0 | 6 | -1 | 11 | 3 | -7
CCOC(=O)N1CCC(NC(=O)C2CCCN(Cc3nc(-c4cccc(Cl)c4)oc3C)C2)CC1 (stereo not given) | 1 | 25 | -2 | 12 | 2 | 103*
CNS(=O)(=O)c1cccc(C(=O)OCc2cc(Cl)cc3c2OCOC3)c1 | 6 | -2 | -1 | 5 | -2 | -37
CC1=CC(C)(C)N(C(=O)c2ccc(F)cc2)c2cc3c(cc21)OCO3 | -1 | 43* | 0 | -4 | -5 | 13
CC1(C)Cc2c(c(N3CCOCC3)nc3sc(-c4ccc(C(=O)O)o4)c(N)c23)CO1 | 0 | 2 | -1 | 14 | 1 | 1
Cc1cc(C)n(-c2nncn2/N=C/c2ccccc2F)n1 | -2 | 55* | -1 | 12 | -2 | 7
COc1ccc2c(c1)c(CCN1C(=O)c3ccccc3C1=O)cn2C(=O)c1ccco1 | 0 | 8 | -1 | 7 | 0 | -6
O=C(N1CCN(c2ccccn2)CC1)N1c2ccccc2Sc2ccccc21 | 0 | 48* | -1 | 37* | 0 | 8
CCCn1nc(NC(=O)CC(C)C)c2cc3ccccc3nc21 | 0 | 12 | x | 15 | 2 | x
CCOc1ccc(N(CC(=O)O)S(=O)(=O)c2ccc(F)cc2)cc1 | -1 | 2 | 0 | 20 | 74* | 11
Oc1c(Cl)cc(Cl)cc1Sc1cc(Cl)cc(Cl)c1O | 0 | x | 1 | 5 | -1 | 132*
O=C(NC1=NCCS1)c1cc(-c2ccccc2)nn1-c1ccccc1 | 1 | 2 | 11* | -22 | 0 | 52
O=C(CCN1CCN(c2ccccn2)CC1)Nc1ccc(F)cc1 | 0 | 18 | 0 | -8 | 29* | -36
O=C(C1CCCCC1)N(Cc1nc2sc3c(c2c(=O)[nH]1)CCCC3)Cc1cccs1 | -1 | 25 | -1 | -12 | 0 | 15
CC(C)CC1(C)NC(=O)N(CCN2C(=O)c3ccccc3C2=O)C1=O (stereo not given) | 0 | -4 | 0 | -6 | 1 | -13
O=S(=O)(Nc1cccc2ncccc12)c1cccs1 | 1 | 84* | 1 | 79* | -7 | 28

Screens (PubChem BioAssay)
